ChEMBL document CHEMBL1955747, “Maximizing lipophilic efficiency: the use of Free-Wilson analysis in the design of inhibitors of acetyl-CoA carboxylase” (J Med Chem, 2012)
Values after ≈ are worked out from the molar mass of the structure shown.

Experiments:
Acetyl-CoA carboxylase 2 = Acetyl-CoA carboxylase 2 (Homo sapiens, UniProt O00763); assay: Inhibition of human Acetyl-CoA carboxylase 2 expressed in CHO cells after 1 hr by fluorescence assay; type: cell-based
Acetyl-CoA carboxylase 1 = Acetyl-CoA carboxylase 1 (Rattus norvegicus, UniProt P11497); assay: Inhibition of rat liver Acetyl-CoA carboxylase 1 using acetyl-CoA as substrate preincubated for 10 mins prior substrate addition measured after 20 mins by luminescence counting
Summary of the method: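 Each IC50 comes from single-point inhibition data run in triplicate. The reported value is the arithmetic mean of at least three independent replicates ± SEM.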

[1] = Intrinsic clearance in human liver microsomes; type: ADME, Microsome; settings: read-out: CLH
[2] = Aqueous solubility at pH 7.4; type: physicochemical; settings: buffer
[3] = Half life in po dosed Sprague-Dawley rat; type: ADME, organism-based; settings: in vivo
[4] = Permeability across dog RRCK cells; type: ADME, cell-based, Canis lupus familiaris, MDCKII-LE; settings: MDCK, read-out: permeability
Rattus norvegicus [5] = assay: Volume of distribution at steady state in po dosed Sprague-Dawley rat; type: ADME, organism-based; settings: in vivo
[6] = Aqueous solubility at pH 6.5; type: physicochemical; settings: buffer
[7] = Fraction unbound in Sprague-Dawley rat plasma; type: ADME, cell-free
Rattus norvegicus [8] = assay: Antidiabetic activity in Sprague-Dawley rat assessed as inhibition of malonyl-CoA production in liver at 50 mg/kg, po after 2 hrs by LC-MS analysis; type: functional
[9] = Plasma clearance in po dosed Sprague-Dawley rat; type: ADME, organism-based
Rattus norvegicus [10] = assay: Antidiabetic activity in Sprague-Dawley rat assessed as inhibition of malonyl-CoA production in quadriceps at 50 mg/kg, po after 2 hrs by LC-MS analysis; type: functional
[11] = Oral bioavailability in Sprague-Dawley rat; type: ADME, organism-based; settings: in vivo
Rattus norvegicus [12] = assay: Antidiabetic activity in po dosed Sprague-Dawley rat assessed as inhibition of malonyl-CoA production in quadriceps after 2 hrs by LC-MS analysis; type: functional
Rattus norvegicus [13] = assay: Antidiabetic activity in po dosed Sprague-Dawley rat assessed as inhibition of malonyl-CoA production in liver after 2 hrs by LC-MS analysis; type: functional

Sequence of Acetyl-CoA carboxylase 2 (O00763 whole entry): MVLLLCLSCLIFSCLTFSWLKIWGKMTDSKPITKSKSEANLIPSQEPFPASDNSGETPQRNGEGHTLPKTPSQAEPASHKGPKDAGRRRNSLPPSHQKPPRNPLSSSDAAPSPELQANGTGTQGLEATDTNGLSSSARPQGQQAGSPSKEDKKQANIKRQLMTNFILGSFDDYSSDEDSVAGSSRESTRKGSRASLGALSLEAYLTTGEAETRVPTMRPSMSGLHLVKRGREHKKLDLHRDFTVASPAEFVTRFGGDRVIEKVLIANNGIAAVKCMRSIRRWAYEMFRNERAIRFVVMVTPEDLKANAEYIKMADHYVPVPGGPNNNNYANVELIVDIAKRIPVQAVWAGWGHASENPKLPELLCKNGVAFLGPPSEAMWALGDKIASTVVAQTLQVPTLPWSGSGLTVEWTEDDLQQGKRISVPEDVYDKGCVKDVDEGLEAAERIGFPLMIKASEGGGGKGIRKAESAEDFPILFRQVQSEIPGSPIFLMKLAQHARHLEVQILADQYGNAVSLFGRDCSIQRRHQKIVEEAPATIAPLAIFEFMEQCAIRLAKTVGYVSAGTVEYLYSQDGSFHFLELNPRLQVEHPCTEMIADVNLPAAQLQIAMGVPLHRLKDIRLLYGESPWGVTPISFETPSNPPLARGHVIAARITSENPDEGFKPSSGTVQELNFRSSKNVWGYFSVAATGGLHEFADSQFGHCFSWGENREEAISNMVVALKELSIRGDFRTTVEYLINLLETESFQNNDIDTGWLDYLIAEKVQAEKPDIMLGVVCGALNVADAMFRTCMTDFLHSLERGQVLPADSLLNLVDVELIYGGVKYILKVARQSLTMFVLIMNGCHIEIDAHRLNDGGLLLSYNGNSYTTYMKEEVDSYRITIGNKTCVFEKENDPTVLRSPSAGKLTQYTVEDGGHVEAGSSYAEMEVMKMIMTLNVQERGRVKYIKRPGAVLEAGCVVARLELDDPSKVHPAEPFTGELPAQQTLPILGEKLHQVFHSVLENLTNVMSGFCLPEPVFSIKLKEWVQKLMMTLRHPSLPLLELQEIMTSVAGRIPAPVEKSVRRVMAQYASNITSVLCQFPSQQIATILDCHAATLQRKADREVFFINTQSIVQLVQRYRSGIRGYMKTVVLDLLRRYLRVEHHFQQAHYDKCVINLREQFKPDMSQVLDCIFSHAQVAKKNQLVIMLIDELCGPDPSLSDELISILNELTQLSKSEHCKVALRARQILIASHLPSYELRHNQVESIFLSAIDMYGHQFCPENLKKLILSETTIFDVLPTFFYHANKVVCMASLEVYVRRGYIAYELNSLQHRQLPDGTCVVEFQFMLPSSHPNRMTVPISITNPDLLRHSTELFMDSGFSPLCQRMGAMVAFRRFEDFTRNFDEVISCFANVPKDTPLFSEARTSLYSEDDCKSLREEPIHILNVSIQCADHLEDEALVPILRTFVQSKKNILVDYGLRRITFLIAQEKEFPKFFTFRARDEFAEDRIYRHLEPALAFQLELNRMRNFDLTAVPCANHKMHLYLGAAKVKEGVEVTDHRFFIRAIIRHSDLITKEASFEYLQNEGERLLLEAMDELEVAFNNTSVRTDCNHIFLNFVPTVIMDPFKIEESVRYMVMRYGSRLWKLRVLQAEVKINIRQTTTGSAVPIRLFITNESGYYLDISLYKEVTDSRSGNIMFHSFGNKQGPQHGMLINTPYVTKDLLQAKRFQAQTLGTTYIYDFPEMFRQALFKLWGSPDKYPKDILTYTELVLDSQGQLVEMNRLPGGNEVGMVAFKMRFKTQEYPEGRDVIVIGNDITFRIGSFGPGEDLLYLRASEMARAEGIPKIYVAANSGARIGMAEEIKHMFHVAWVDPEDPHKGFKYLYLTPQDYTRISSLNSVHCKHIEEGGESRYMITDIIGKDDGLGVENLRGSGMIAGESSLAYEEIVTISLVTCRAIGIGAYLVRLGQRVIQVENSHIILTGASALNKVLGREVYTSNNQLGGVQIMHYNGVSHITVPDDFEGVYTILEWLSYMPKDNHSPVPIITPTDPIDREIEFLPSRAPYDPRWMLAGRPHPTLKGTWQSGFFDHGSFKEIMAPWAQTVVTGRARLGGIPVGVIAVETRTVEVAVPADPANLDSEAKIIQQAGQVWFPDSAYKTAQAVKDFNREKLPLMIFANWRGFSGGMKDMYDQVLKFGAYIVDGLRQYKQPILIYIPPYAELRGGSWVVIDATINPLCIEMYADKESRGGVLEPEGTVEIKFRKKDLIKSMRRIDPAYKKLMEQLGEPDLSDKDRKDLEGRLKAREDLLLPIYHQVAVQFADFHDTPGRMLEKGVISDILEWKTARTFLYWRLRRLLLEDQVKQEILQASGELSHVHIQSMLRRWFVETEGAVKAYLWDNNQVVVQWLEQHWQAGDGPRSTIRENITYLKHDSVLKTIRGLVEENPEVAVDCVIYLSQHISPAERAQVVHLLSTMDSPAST

Row | IC50 (Acetyl-CoA carboxylase 2) | IC50 (Acetyl-CoA carboxylase 1) | Structure (SMILES) | other results
1 | 0.045 µM | – | CCCn1cc2c(n1)C(=O)CC1(CCN(C(=O)c3cc(C)c4[nH]ncc4c3)CC1)O2 | –
2 | 0.092 µM | 0.1 µM | CCn1nc2c(c1C)OC1(CCN(C(=O)c3ccc4[nH]ncc4c3)CC1)CC2=O | –
3 | 0.063 µM | 0.062 µM | CCn1cc2c(n1)C(=O)CC1(CCN(C(=O)c3cc(C)c4[nH]ncc4c3)CC1)O2 | –
4 | 0.056 µM | 0.034 µM | CCn1nc2c(c1C)OC1(CCN(C(=O)c3cc(C)c4nc(C)[nH]c4c3)CC1)CC2=O | –
5 | 0.023 µM | – | Cc1cc(C(=O)N2CCC3(CC2)CC(=O)c2nn(C(C)C)cc2O3)cc2cn[nH]c12 | –
6 | 0.0074 µM | 0.0096 µM | Cc1cc(C(=O)N2CCC3(CC2)CC(=O)c2nn(C(C)(C)C)cc2O3)cc2[nH]cnc12 | CLint scaled [1]: 12.4 mL/min/kg
7 | 0.013 µM | 0.012 µM | CCn1nc2c(c1C)OC1(CCN(C(=O)c3cc(C)c4[nH]nc(C)c4c3)CC1)CC2=O | –
8 | – | 0.26 µM | Cc1cc(C(=O)N2CCC3(CC2)CC(=O)c2nn(Cc4ccccc4)cc2O3)cc2cn[nH]c12 | –
9 | – | – | Cc1n[nH]c2c(C)cc(C(=O)N3CCC4(CC3)CC(=O)c3nn(C5CCOC5)c(C)c3O4)cc12 (configuration not stated) | CLint scaled [1]: 23.1 mL/min/kg
10 | 0.65 µM | 0.37 µM | Cc1cc(C(=O)N2CCC3(CC2)CC(=O)c2nn(C)cc2O3)cc2cn[nH]c12 | –
11 | 0.0066 µM | – | Cc1nc2c(C)cc(C(=O)N3CCC4(CC3)CC(=O)c3nn(C(C)(C)C)cc3O4)cc2[nH]1 | CLint scaled [1]: 15.1 mL/min/kg
12 | – | – | Cc1cc2c(cc1C)C(=O)CC1(CCN(C(=O)c3cc(C)c4[nH]ncc4c3)CC1)O2 | solubility [2]: 19 µM (≈ 7.67 µg/mL); CLint scaled [1]: 68 mL/min/kg
13 | 0.042 µM | 0.029 µM | CCn1nc2c(c1C)OC1(CCN(C(=O)c3ccc4[nH]nc(C)c4c3)CC1)CC2=O | –
14 | 0.014 µM | – | Cc1cc(C(=O)N2CCC3(CC2)CC(=O)c2nn(C4CCC4)cc2O3)cc2cn[nH]c12 | –
15 | – | 0.017 µM | CC(C)(C)n1cc2c(n1)C(=O)CC1(CCN(C(=O)c3ccc4nc[nH]c4c3)CC1)O2 | half-life [3]: 4.2 h; Papp [4]: 10.9 ×10⁻⁶ cm/s; Vdss (Rattus norvegicus [5]): 2.3 L/kg; solubility [6]: 300 µM (≈ 122 µg/mL); fraction unbound [7]: 0.55; Imax (Rattus norvegicus [8]): 78%; CL/F [9]: 26 mL/min/kg; Imax (Rattus norvegicus [10]): 75%; bioavailability [11]: 50%; CLint scaled [1]: < 8 mL/min/kg; ED50 (Rattus norvegicus [12]): 2.6 mg/kg; ED50 (Rattus norvegicus [13]): 1.6 mg/kg
16 | 0.08 µM | 0.049 µM | CCn1nc2c(c1C)OC1(CCN(C(=O)c3cc(C)c4nc[nH]c4c3)CC1)CC2=O | –
17 | 0.063 µM | 0.046 µM | Cc1cc(C(=O)N2CCC3(CC2)CC(=O)c2nn(C4CCCCC4)cc2O3)cc2cn[nH]c12 | –
18 | 0.47 µM | 0.28 µM | Cc1cc(C(=O)N2CCC3(CC2)CC(=O)c2nn(C)c(C)c2O3)cc2cn[nH]c12 | –
19 | 0.037 µM | – | CCn1nc2c(c1C)OC1(CCN(C(=O)c3cc(C)c4[nH]ncc4c3)CC1)CC2=O | –
20 | 0.014 µM | 0.012 µM | Cc1n[nH]c2c(C)cc(C(=O)N3CCC4(CC3)CC(=O)c3nn(C(C)C)cc3O4)cc12 | CLint scaled [1]: < 8 mL/min/kg
21 | 0.037 µM | 0.031 µM | CCc1cc(C(=O)N2CCC3(CC2)CC(=O)c2nn(CC)c(C)c2O3)cc2cn[nH]c12 | –
22 | 0.0094 µM | – | Cc1cc(C(=O)N2CCC3(CC2)CC(=O)c2nn(C4CCCC4)cc2O3)cc2cn[nH]c12 | –
23 | – | 0.0115 µM | CCOc1cc(C(=O)N2CCC3(CC2)CC(=O)c2nn(CC)c(C)c2O3)cc2c(C)n[nH]c12 | –
24 | – | 0.036 µM | CCc1n[nH]c2ccc(C(=O)N3CCC4(CC3)CC(=O)c3nn(CC)c(C)c3O4)cc12 | –
25 | 0.0069 µM | 0.007 µM | Cc1cc(C(=O)N2CCC3(CC2)CC(=O)c2nn(C(C)(C)C)cc2O3)cc2cn[nH]c12 | –
26 | 0.021 µM | 0.013 µM | Cn1ncc2ccc(C(=O)N3CCC4(CC3)CC(=O)c3nn(C(C)(C)C)cc3O4)cc21 | CLint scaled [1]: 13.1 mL/min/kg
